Residue numbers refer to the chain shown, from its start. Values joined by “and” are separate entries in the source; they are usually repeats but may differ in a detail not shown here. Equal entries are not always repeated.
How the values were obtained:
[1] = biological target: T1, hHDAC8 (Homo sapiens, UniProt Q9BY41); assay: hHDAC8 enzymatic activity inhibition; type: biochemical; settings: for enhancement in potency toward hHDAC8: NF2883 with respect to NF2453, NF2889 with respect to NF2452
T1 sequence (Q9BY41 1-377): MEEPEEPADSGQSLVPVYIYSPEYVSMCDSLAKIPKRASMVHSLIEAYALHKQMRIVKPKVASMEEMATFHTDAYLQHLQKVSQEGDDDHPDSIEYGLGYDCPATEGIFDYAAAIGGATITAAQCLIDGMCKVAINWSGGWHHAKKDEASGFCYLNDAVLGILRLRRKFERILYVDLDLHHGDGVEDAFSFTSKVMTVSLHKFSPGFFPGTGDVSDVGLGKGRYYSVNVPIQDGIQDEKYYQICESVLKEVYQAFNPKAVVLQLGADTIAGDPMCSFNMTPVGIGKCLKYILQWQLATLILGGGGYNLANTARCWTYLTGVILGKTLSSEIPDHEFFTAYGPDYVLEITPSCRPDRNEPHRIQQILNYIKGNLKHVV

[2] = tested on: S. mansoni larvae (schistosomula); assay: ATP-based luminescence viability assay on schistosomula; type: cell-based, Schistosoma mansoni; settings: 72 h incubation, normalized to DMSO and gambogic acid 10 μM
In short: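 Schistosomula of a Puerto Rican strain were made by mechanical transformation of cercariae and purified on a Percoll gradient. They were exposed at 150 per well in phenol-red-free DMEM to test compound in DMSO for 72 h at 37 °C, 5% CO2. CellTiterGlo luminescence was read after 30 min. Three independent experiments were run. LD50 came from a variable-slope log(inhibitor) versus normalized response fit.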

[3] = biological target: T2, SmHDAC8 (Schistosoma mansoni, UniProt A5H660); assay: Binding to SmHDAC8 by quenching of intrinsic fluorescence
T2 sequence (A5H660 1-440): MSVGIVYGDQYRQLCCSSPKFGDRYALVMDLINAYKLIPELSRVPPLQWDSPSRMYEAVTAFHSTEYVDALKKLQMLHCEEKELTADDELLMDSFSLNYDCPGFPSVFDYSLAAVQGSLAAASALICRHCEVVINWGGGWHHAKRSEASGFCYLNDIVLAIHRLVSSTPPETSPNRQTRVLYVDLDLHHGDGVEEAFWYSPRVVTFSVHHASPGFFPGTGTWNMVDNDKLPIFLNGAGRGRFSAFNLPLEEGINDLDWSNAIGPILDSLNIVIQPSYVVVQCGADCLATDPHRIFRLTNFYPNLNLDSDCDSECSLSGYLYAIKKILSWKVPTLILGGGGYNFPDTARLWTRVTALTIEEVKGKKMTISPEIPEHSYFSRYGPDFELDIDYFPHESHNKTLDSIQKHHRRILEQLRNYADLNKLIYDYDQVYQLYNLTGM
In short: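 Recombinant His6-tagged SmHDAC8 was expressed in E. coli BL21(DE3) and used at 0.125 μM in 50 mM Tris pH 8.0, 150 mM KCl, 100 μM DTT. It was titrated with test compound from 1.6 nM to 125 μM, with 5 min stirred equilibration per addition at 25 °C. Intrinsic fluorescence quenching was read at 340 nm (excitation 280 nm), averaging 4–5 accumulations. Ki came from a quadratic 1:1 binding fit.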

[4] = biological target: T2, SmHDAC8; assay: SmHDAC8 enzymatic activity inhibition; type: biochemical; settings: for enhancement in potency toward SmHDAC8: NF2883 with respect to NF2453, NF2889 with respect to NF2452
[5] = tested on: S. mansoni adult worm pairs; assay: Adult worm pairs viability assay; type: cell-based, Schistosoma mansoni; settings: for reduction of adult worm pairs viability: day 7; for adult worm pairs viability: 24 h
In short: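 Five adult worm pairs per sample were held in complete DMEM. Test compound was added once at 10, 20 or 50 μM, with no medium addition or replacement, against a DMSO vehicle control. Worms were scored 0–3 daily under a stereomicroscope for 7 days. The sample score was the sum of worm scores divided by worm number, expressed as percent relative to DMSO. Three experiments were run.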

[6] = biological target: T1, hHDAC8; assay: Steady-state enzyme kinetics of hHDAC8 with fixed inhibitor concentration; type: biochemical; settings: for type of inhibition of hHDAC8: from steady-state kinetics
In short: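 Commercial recombinant human HDAC8 from the Fluor-de-Lys kit was run with varied Fluor-de-Lys acetylated peptide-AMC substrate. Reactions contained vehicle or a fixed test compound concentration. Steady-state parameters came from Michaelis–Menten nonlinear regression.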

[7] = biological target: T3, SmHDAC8 WT (Schistosoma mansoni, UniProt A5H660); assay: Steady-state enzyme kinetics of SmHDAC8 with fixed inhibitor concentration; type: biochemical; settings: for type of inhibition of SmHDAC8: from steady-state kinetics and IC50 at different substrate concentrations
T3 sequence (A5H660 1-440): T2 sequence (A5H660 1-440)
In short: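 SmHDAC8 (0.425 μM) was preincubated 15 min at 25 °C with DMSO, 5 μM or 1 μM test compound. Timed aliquots were quenched with TSA/trypsin. Initial rates came from product versus time via standard curve and were fitted to Michaelis–Menten. Two to four independent experiments were run.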

[8] = tested on: acetylation of lysine residues within histone proteins of S. mansoni adult worm pairs; assay: Histone K-acetylation Western blot on adult worm pairs; type: cell-based, Schistosoma mansoni
In short: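 Ten adult worm pairs were treated 24 or 72 h with test compound at concentrations taken from viability curves. Positive controls were TSA 1 μM and a reference HDAC inhibitor 20 μM; DMSO was the negative control. Lysis buffer contained 5 mM sodium butyrate. Histone-enriched fractions were run on 15% SDS-PAGE and blotted with anti-acetyl-lysine (1:4000) and anti-α-tubulin (1:5000), with Ponceau calibration. Acetyl-lysine densitometry was normalized to tubulin, then to DMSO.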

[9] = biological target: T4, SmHDAC8 W198A mutant (Schistosoma mansoni, UniProt A5H660, W198A); assay: Fluorescence emission spectra of SmHDAC8 W198A mutant with inhibitors; type: binding; settings: inhibitor 25 μM, excitation 280 and 298 nm
T4 sequence (A5H660 1-440 W198A): T2 sequence (A5H660 1-440) with W198A
In short: (§1)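 WT SmHDAC8 or the W198A mutant (made by site-directed mutagenesis and expressed in E. coli) was used at 0.125 μM in 10 mM Tris pH 8.0, 150 mM KCl, 5 mM DTT. Protein was preincubated 15 min at 25 °C with 25 μM test compound, with a DMSO reference and enzyme-free blanks. Emission spectra were recorded after 280 and 298 nm excitation, averaging 4–5 accumulations. Some runs included 2 mM Na/K-tartrate.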

[10] = biological target: T5, WT SmHDAC8 (Schistosoma mansoni, UniProt A5H660); assay: Fluorescence emission spectra of WT SmHDAC8 with inhibitors; type: binding; settings: inhibitor 25 μM, excitation 280 and 298 nm
T5 sequence (A5H660 1-440): T2 sequence (A5H660 1-440)
In short: as §1

CN1CCC2(CC1)c1ccccc1N(Cc1ccc(C(=O)NO)s1)C2c1ccc(Cl)cc1 (stereo not drawn) [NF2883, 5-((2-(4-chlorophenyl)-1′-methylspiro[indoline-3,4′-piperidin]-1-yl)methyl)-N-hydroxythiophene-2-carboxamide]
IC50 [1]: 160 ± 20 nM | enhancement in potency toward hHDAC8 [1]: about 20 fold | LD50 on schistosomula [2]: 26.2 ± 1.1 µM | Ki [3]: 130 ± 50 nM | enhancement in potency toward SmHDAC8 [4]: about 20 fold | reduction of adult worm pairs viability ([5]; 10 μM): 50% | reduction of adult worm pairs viability ([5]; 20 μM): almost complete death | adult worm pairs viability ([5]; 50 μM): immediate loss of viability

CN1CCC2(CC1)c1ccccc1N(Cc1ccc(C(=O)NO)s1)C2c1cccc(Cl)c1 (stereo not drawn) [NF2889, 5-((2-(3-Chlorophenyl)-1′-methylspiro[indoline-3,4′-piperidin]-1-yl)methyl)-N-hydroxythiophene-2-carboxamide]
IC50 [1]: 1320 ± 70 nM | enhancement in potency toward hHDAC8 [1]: 2 fold | LD50 on schistosomula [2]: 26.2 ± 1.6 µM | type of inhibition of hHDAC8 [6]: competitive | kcat ([6]; hHDAC8 with 2 μM NF2889): 0.011 ± 0.005 s⁻¹ | kcat ([7]; SmHDAC8 with 1 μM NF2889): 0.007 ± 0.003 s⁻¹ | type of inhibition of SmHDAC8 [7]: mixed-type inhibition | increase of lysine acetylation signal versus DMSO ([8]; 5 μM for 72 h): 11 fold | increase of lysine acetylation signal versus DMSO ([8]; 10 μM for 24 h): 6.5 fold | fluorescence signal of SmHDAC8 W198A mutant with respect to control [9]: no quenching | Ki [3]: 600 ± 200 nM | enhancement in potency toward SmHDAC8 [4]: 6 fold | reduction of adult worm pairs viability ([5]; 10 μM): 50% | reduction of adult worm pairs viability ([5]; 20 μM): almost complete death | adult worm pairs viability ([5]; 50 μM): immediate loss of viability | fluorescence signal of WT SmHDAC8 with respect to control [10]: quenched

O=C(NO)c1ccc(Cn2c3c(c4cc(Br)ccc42)SC(c2ccccc2)C3)s1 (stereo not drawn) [NF2886, 5-((7-Bromo-2-phenyl-2,3-dihydro-4H-thieno[3,2-b]indol-4-yl)methyl)-N-hydroxythiophene-2-carboxamide]
IC50 [1]: 3140 ± 570 nM | LD50 on schistosomula [2]: ~60 µM and 59.9 ± 4.9 µM | type of inhibition of hHDAC8 [6]: competitive | kcat ([6]; hHDAC8 with 5 μM NF2886): 0.012 ± 0.004 s⁻¹ | kcat ([7]; SmHDAC8 with 5 μM NF2886): 0.017 ± 0.003 s⁻¹ | increment of KM versus vehicle ([7]; SmHDAC8 with 5 μM inhibitor): > 3 fold | type of inhibition of SmHDAC8 [7]: competitive inhibitor | fluorescence signal of SmHDAC8 W198A mutant with respect to control [9]: quenching | Ki [3]: 9700 ± 7200 nM | increase of IC50 with 150 μM substrate versus 50 μM ([4]; SmHDAC8): ~2 fold | reduction of adult worm pairs viability ([5]; 10 μM): ineffective | reduction of adult worm pairs viability ([5]; 20 μM): ~50% | reduction of adult worm pairs viability ([5]; 50 μM): ~50% | fluorescence signal of WT SmHDAC8 with respect to control [10]: quenched

CC(/C=C/C(=O)NO)=C\[C@@H](C)C(=O)c1ccc(N(C)C)cc1 [TSA, Trichostatin A, reference compound]
increase of K-acetylation to tubulin ratio versus control ([8]; 1 μM, positive control): About 10 fold
